Screening data from PubChem BioAssay.
Only some compounds are listed: those with a hit (about 2.2% of all), similar ones and a draw of the others.
V-ATPase pHluor: regulators of yeast V-ATPase proton pumping, primary screen, pHLuorin cytosolic pH fluorescence | S. cerevisiae | response, % at 10 µM | AID 504577, 2011 | 350,000 compounds, 0.37% hits; in the data active = response mostly above about 7.3%, no sharp cut-off; inactive = mostly below about 5.4%; note: actives read high
ASAP1 GAP inh: inhibitors of human ASAP1 ArfGAP activity, primary screen, biochemical, fluorescence polarization. ASAP1-stimulated ARF1 GTP hydrolysis, GDP FP detection. inhibition, % at 16.5 µM. 360,000 compounds, 0.19% hits. AID 624377, 2012; in the data active = inhibition above about 25%
Target sequence (Q9ULH1 325-724 limits assumed): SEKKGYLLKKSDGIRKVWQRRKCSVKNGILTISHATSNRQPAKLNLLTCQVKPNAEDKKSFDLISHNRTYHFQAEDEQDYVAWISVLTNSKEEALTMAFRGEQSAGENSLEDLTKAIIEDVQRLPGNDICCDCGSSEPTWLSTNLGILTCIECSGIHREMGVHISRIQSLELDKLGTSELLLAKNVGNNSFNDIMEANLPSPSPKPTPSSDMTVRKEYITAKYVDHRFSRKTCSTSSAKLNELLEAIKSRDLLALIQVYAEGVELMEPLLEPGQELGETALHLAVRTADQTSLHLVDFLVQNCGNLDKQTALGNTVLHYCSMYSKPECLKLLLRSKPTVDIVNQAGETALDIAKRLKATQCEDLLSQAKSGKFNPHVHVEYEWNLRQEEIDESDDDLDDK
Granule exo inh: LAMP-1 surface exposure blockers, TALL-104 cells – cell-based, flow cytometry, MLPCN library, primary screen; TALL-104 LAMP-1 surface exposure; cells stimulated with thapsigargin and PMA; inhibition, % at 10 µM; 360,000 compounds, 0.66% hits; AID 651702, 2012;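 active = inhibition above about 55%, limit read from the data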
NRP1-CendR mod: modulators of CendR peptide binding to NRP-1, primary screen, biochemical, fluorescence polarization, uHTS. FAM-RPARPAR peptide binding to NRP-1. inhibition, % at 25 µM. 360,000 compounds, 0.85% hits. Neuropilin-1 (Homo sapiens), O14786;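 active = inhibition or corrected inhibition above about 18%, plus a signal ratio from 0.5 to 1.5, limit read from the data, passing the limit was not always enough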
ARFGAP1 inhibitor: inhibitors of rat ARFGAP1 GAP activity, primary screen, biochemical, fluorescence polarization, GDP tracer; ADP-ribosylation factor GTPase-activating protein 1 (Rattus norvegicus), Q62848; Arfgap1-stimulated ARF1 GTP hydrolysis, GDP FP detection; inhibition, % at 16.5 µM; 360,000 compounds, 0.26% hits; AID 651572, 2012;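 active = inhibition above a per-plate limit, mean inhibition of low control wells plus 3 SD, cut at about 25% in these data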
Target sequence (Q62848 1-136 limits assumed): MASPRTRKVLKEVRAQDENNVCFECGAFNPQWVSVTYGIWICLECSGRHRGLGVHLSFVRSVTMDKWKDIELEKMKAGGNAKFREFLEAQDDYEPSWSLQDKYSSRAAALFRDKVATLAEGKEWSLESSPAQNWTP
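Assay system: Rat Arfgap1 GAP domain (His6, aa 1-136), purified enzyme | Buffer or medium: HEPES 25 mM pH 7.5, NaCl 150 mM, MgCl2, DTT | Schedule: GTP hydrolysis reaction 2 h at 25 °C | Signal: FP of antibody-bound GDP Alexa 633 tracer, ex 620/em 688 nm | Measure: Percent inhibition of Arfgap1-stimulated GTP hydrolysis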
Numbers stand for hits.

O=C(c1ccc(S(=O)(=O)N2CCOCC2)cc1)N1CCc2ccccc21 was read as V-ATPase pHluor inactive, ASAP1 GAP inh inactive, Granule exo inh inactive, NRP1-CendR mod 24 and ARFGAP1 inhibitor inactive.
`CCOC(=O)c1sc2ncn(/N=C/c3ccc(O)c(OC)c3)c(=O)c2c1C` gave V-ATPase pHluor inactive, ASAP1 GAP inh inactive, Granule exo inh 105, NRP1-CendR mod inactive and ARFGAP1 inhibitor inactive.
Screening COC(=O)C1=C(C)N(Cc2ccccc2C(F)(F)F)C(=NCC2CC2)NC1c1ccc(C(F)(F)F)cc1 (configuration not stated) returned ASAP1 GAP inh inactive and ARFGAP1 inhibitor inactive.
Screening Cc1cccc(/C=C2/Sc3ccc(C(=O)NCCCN4CCOCC4)cc3NC2=O)c1 returned V-ATPase pHluor inactive, ASAP1 GAP inh inactive, Granule exo inh 60.0, NRP1-CendR mod inactive and ARFGAP1 inhibitor inactive.
`CC1Cn2c(nnc2-c2cc3ccccc3cc2O)S1` (configuration not stated) gave V-ATPase pHluor inactive, ASAP1 GAP inh inactive, Granule exo inh inactive, NRP1-CendR mod 26 and ARFGAP1 inhibitor inactive.
Screening Cc1ccc(C(=O)NCC(=O)Nc2ccc(Cl)cc2)s1 returned V-ATPase pHluor inactive, ASAP1 GAP inh inactive, Granule exo inh inactive, NRP1-CendR mod inactive and ARFGAP1 inhibitor inactive.
O=S(=O)(NCCCCNS(=O)(=O)c1c(F)cccc1F)c1ccc2c(c1)OCCO2 was read as V-ATPase pHluor inactive, ASAP1 GAP inh inactive, Granule exo inh inactive, NRP1-CendR mod inactive and ARFGAP1 inhibitor inactive.
Screening CN(CCO)c1cc(Sc2nc3ccccc3s2)c2nonc2c1[N+](=O)[O-] returned V-ATPase pHluor inactive, ASAP1 GAP inh inactive, Granule exo inh 55.9, NRP1-CendR mod inactive and ARFGAP1 inhibitor inactive.
`CCc1ccc(C2CC(=O)N(c3cccc(F)c3)C3=C2C(=O)OC3)cc1` (configuration not stated) gave V-ATPase pHluor inactive, ASAP1 GAP inh inactive, Granule exo inh inactive, NRP1-CendR mod 27 and ARFGAP1 inhibitor inactive.
For CCCCCCCCN1C(=O)[C@H](CC(=O)NCCCN2CCCC2=O)C[C@@]2(C(=O)OC)CCCCC=C12 the results were ASAP1 GAP inh inactive, Granule exo inh inactive, NRP1-CendR mod 29.2 and ARFGAP1 inhibitor inactive.
`CCOC(=O)C1(CCOc2ccccc2)CCN(Cc2cccc(OCCO)c2)CC1` gave V-ATPase pHluor inactive, ASAP1 GAP inh inactive, Granule exo inh inactive, NRP1-CendR mod inactive and ARFGAP1 inhibitor inactive.
For COc1ccccc1OCC(=O)NCC(c1cccs1)N1CCOCC1 (configuration not stated) the results were V-ATPase pHluor inactive, ASAP1 GAP inh inactive, Granule exo inh inactive, NRP1-CendR mod 25 and ARFGAP1 inhibitor inactive.
O=C(COc1ccccc1F)Nc1cc(S(=O)(=O)Nc2cccc(Cl)c2)ccc1O was read as V-ATPase pHluor inactive, ASAP1 GAP inh inactive, Granule exo inh inactive, NRP1-CendR mod 25.0 and ARFGAP1 inhibitor inactive.
Screening COc1ccc2c(c1)-c1c(sn(-c3ccc(OC)c(OC)c3)c1=S)C(C)(C)N2 returned V-ATPase pHluor inactive, ASAP1 GAP inh inactive, Granule exo inh 66.2, NRP1-CendR mod inactive and ARFGAP1 inhibitor inactive.
`O=C(C1CCCO1)N1CCc2ccccc21` (configuration not stated) gave V-ATPase pHluor inactive, ASAP1 GAP inh inactive, Granule exo inh inactive, NRP1-CendR mod 56 and ARFGAP1 inhibitor inactive.
Screening Cc1ccc(S(=O)(=O)Nc2cccnc2)cc1C returned V-ATPase pHluor inactive, ASAP1 GAP inh inactive, Granule exo inh inactive, NRP1-CendR mod inactive and ARFGAP1 inhibitor inactive.
Screening Nc1[nH]c(C(=O)c2ccc(Br)cc2)c(-c2ccc(Br)cc2)c1C(=O)NCc1cccc2ccccc12 returned ASAP1 GAP inh inactive and ARFGAP1 inhibitor inactive.
COC(=O)[C@]12C[C@H](CC(=O)N3CCN(C(=O)c4ccco4)CC3)C(=O)N(Cc3ccccc3)C1=C[C@H](C(C)(C)C)O[C@@H]2C was read as ASAP1 GAP inh inactive and ARFGAP1 inhibitor inactive.
For CCOCCCNC(=O)C(NC(=O)c1ccccc1O)c1ccc(Cl)cc1 (configuration not stated) the results were V-ATPase pHluor inactive, Granule exo inh inactive and NRP1-CendR mod inactive.
Cc1ccccc1NC(=O)NCCCN1CCN(C2CCCCC2)CC1 was read as V-ATPase pHluor inactive, ASAP1 GAP inh inactive, Granule exo inh inactive, NRP1-CendR mod inactive and ARFGAP1 inhibitor inactive.
`Cn1c(=NC(=O)COc2ccccc2)sc2ccccc21` gave V-ATPase pHluor inactive, ASAP1 GAP inh inactive, Granule exo inh inactive, NRP1-CendR mod 25.5 and ARFGAP1 inhibitor inactive.
Screening CC[C@@H](C)[C@@H](C(=O)N1CCN(C(=O)OC(C)(C)C)CC1)n1cc(CCCN=C(NC(=O)OC(C)(C)C)NC(=O)OC(C)(C)C)nn1 returned V-ATPase pHluor inactive, ASAP1 GAP inh inactive, Granule exo inh inactive, NRP1-CendR mod 26 and ARFGAP1 inhibitor inactive.
Screening CCOC(=O)[C@]12CCCC=C1N(CCC1=CCCCC1)C(=O)[C@H](CC(=O)NCC13CC4CC(CC(C4)C1)C3)C2 returned ASAP1 GAP inh inactive, Granule exo inh inactive, NRP1-CendR mod 21.9 and ARFGAP1 inhibitor inactive.
For COc1ccc(C(=O)NCCn2cc(SCC(=O)Nc3nnc(C)s3)c3ccccc32)cc1 the results were V-ATPase pHluor inactive, Granule exo inh inactive and NRP1-CendR mod 24.
`COc1ccc(S(=O)(=O)Nc2ccc3c(c2)C(=O)N([C@H](C)CO)C[C@H](C)[C@H](CN(C)C(=O)Nc2ccc(F)cc2)OCCCC[C@@H](C)O3)cc1` gave ASAP1 GAP inh inactive and ARFGAP1 inhibitor inactive.
CN(Cc1ccc2c(c1)CCCN2C)C(=O)[C@H]1O[C@@H](n2ccc(=O)[nH]c2=O)[C@H](O)[C@@H]1O was read as ASAP1 GAP inh inactive, Granule exo inh inactive, NRP1-CendR mod 27.4 and ARFGAP1 inhibitor inactive.
C[C@@]12CCC=C[C@H]1[C@H](c1ccc(C(F)(F)F)cc1)N(Cc1ccccc1)C2=O was read as V-ATPase pHluor inactive, ASAP1 GAP inh inactive, Granule exo inh inactive, NRP1-CendR mod 26 and ARFGAP1 inhibitor inactive.
`O=C(N/N=C/c1cn(-c2ccccc2)nc1-c1cc2ccccc2o1)c1ccncc1` gave V-ATPase pHluor inactive, ASAP1 GAP inh inactive, Granule exo inh inactive, NRP1-CendR mod inactive and ARFGAP1 inhibitor inactive.
Screening COc1ccc(NC2CCCN(C(=O)CSc3ccncc3)C2)cc1 (configuration not stated) returned V-ATPase pHluor inactive, ASAP1 GAP inh inactive, Granule exo inh inactive, NRP1-CendR mod 23 and ARFGAP1 inhibitor inactive.
Screening O=C(NCC1CC1)C1(S(=O)(=O)c2ccccc2)CC=CC1 returned V-ATPase pHluor inactive, ASAP1 GAP inh inactive, Granule exo inh inactive, NRP1-CendR mod 21 and ARFGAP1 inhibitor inactive.
`COc1ccc(Br)cc1CNC(=O)C1CCN(S(=O)(=O)N2CCCCC2)CC1` gave V-ATPase pHluor inactive, ASAP1 GAP inh inactive, Granule exo inh inactive, NRP1-CendR mod inactive and ARFGAP1 inhibitor inactive.
